The source of these data is ChEMBL document CHEMBL4402563, “Preclinical Optimization of gp120 Entry Antagonists as anti-HIV-1 Agents with Improved Cytotoxicity and ADME Properties through Rational Design, Synthesis, and Antiviral Evaluation” (J Med Chem, 2020).

pIC50: −log10 of the molar value.

As usually defined, the pIC50 is −log10 of the IC50, conventionally taken in molar units. The term CC50 denotes the concentration giving 50% cytotoxicity. Read a low CC50 as harm at low concentration.

For data set [1], the system named is Human immunodeficiency virus 1. The data set is described as follows: Antiviral activity against HIV1 HXB2 infected in human TZM-bl cells preincubated for 30 min followed by viral infection and measured after 3 days by luciferase based assay. Format: functional, organism-based. The settings on record: Human immunodeficiency virus 1, M:B_HXB2R. In a few lines: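 Single-cycle pseudovirus carrying HXB2 Env (CXCR4-tropic), made in HEK293T by co-transfecting an Env-deleted backbone (pSG3Δenv or pNL4-3.Luc.R-E-) with an Env plasmid. TZM-bl cells were seeded at 1 × 10^4/well and grown overnight. Virus was pretreated with graded compound concentrations, then added. Cells were washed and lysed, and IC50 was taken from percent inhibition.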

The subject of data set [2] is TZM. The experiment in a line: Cytotoxicity against human TZM-bl cells incubated for 3 days by MTS assay. In kind it is cell-based. The settings on record: 72 h. A general note: Tetrazolium dyes change colour on reduction, which living cells bring about.
Data set [3] concerns Human immunodeficiency virus 1. The experiment in a line: Antiviral activity against HIV1-3B infected in human H9 cells assessed as inhibition in cell to cell HIV1 transmission to human TZM-bl acceptor cells incubated for 24 hrs by luciferase based assay. Format: functional, organism-based. To be noted: Human immunodeficiency virus 1, 3B.
Data set [4] deals with Human immunodeficiency virus 1. The experiment in a line: Antiviral activity against HIV1-ADA infected in human MOLT4 cells assessed as inhibition in cell to cell HIV1 transmission to human TZM-bl acceptor cells incubated for 24 hrs by luciferase based assay. In kind it is functional, organism-based. To be noted: Human immunodeficiency virus 1, 24 h.
Data set [5] has as its system Human immunodeficiency virus 1. The experiment in a line: microbe, parasite or virus in culture. The settings on record: Human immunodeficiency virus 1, subtypeA.
The subject of data set [6] is Human immunodeficiency virus 1. The data set is described as follows: microbe, parasite or virus in culture. To be noted: Human immunodeficiency virus 1, subtypeA. This is another data set of the same source.
A short description of data set [7]: Cytotoxicity against dog Cf2Th-CCR5 cells infected with CD4-dependent pseudovirus HIV1 ADA incubated for 48 hrs by MTS assay.

In data set [1], `NC[C@H](NC(=O)c1ccc(-c2ccc(C(F)(F)F)cn2)[nH]1)c1ncc(C(O)CO)s1` (stereo partly specified) had a pIC50 of 5.23. The compound also returned a CC50 in data set [2] greater than 113 µM. As to `COc1cnc(-n2cnc(C)n2)c2[nH]cc(C(=O)C(=O)N3CCN(C(=O)c4ccccc4)CC3)c12`, the pIC50 in data set [1] is greater than 9.00; in data set [3], 7.70; in data set [4], 6.70. `NC[C@H](NC(=O)c1ccc(-c2ccc(C(F)(F)F)cn2)[nH]1)c1ncc(CO)s1` gave a pIC50 in data set [1] of 5.92. In turn, `Cc1cc(-c2ccc(C(F)(F)F)cn2)[nH]c1C(=O)N[C@H](c1ncc(CO)s1)C(C)(C)N` had a pIC50 in data set [1] of 6.37. The CC50 in data set [2] turned out to be 37.5 µM. `Cc1ccc(-c2ccc(C(=O)N[C@H](CN)c3nc(CO)cs3)[nH]2)nc1` showed a pIC50 in data set [1] of 5.02.

Compound `NC[C@@H](NC(=O)c1ccc(-c2ccc(Cl)cn2)[nH]1)c1nc(CO)cs1` had a pIC50 in data set [1] of 5.30. The same compound gave a CC50 in data set [2] greater than 132 µM. The like results for `NC[C@H](NC(=O)c1ccc(-c2ccc(C(F)(F)F)cn2)[nH]1)c1nc(CO)cs1` were, in that order, 6.52 and 77.9 µM.

`Cc1cc(-c2ccc(Cl)cn2)[nH]c1C(=O)N[C@@H](CN)c1ncc(CO)s1` gave a pIC50 in data set [1] of 5.62. In data set [2], this compound had a CC50 of 95 µM. Consider `NC[C@H](NC(=O)c1ccc(-c2ccc(C(F)(F)F)cn2)[nH]1)c1nc(CO)c(CO)s1`, for which the pIC50 in data set [1] is less than 4.89. As for `NC[C@@H](NC(=O)c1ccc(-c2ccc(C(F)(F)F)cc2)[nH]1)c1ncc(CO)s1`, the CC50 in data set [2] was found to be 42.4 µM. The pIC50 was 6.15 in data set [5] and 6.10 in data set [6]. In turn, `NC[C@@H](NC(=O)c1ccc(-c2ccc(C(F)(F)F)cn2)[nH]1)c1nc(CCO)cs1` showed a negative logarithm of the IC50 (pIC50) in data set [1] of 5.77. The compound further came in with a CC50 in data set [2] of 100 µM. `NC[C@@H](NC(=O)c1ccc(-c2ccc(F)cn2)[nH]1)c1nc(CO)cs1` showed a pIC50 in data set [1] of less than 4.96.

In the case of `NC[C@H](NC(=O)c1ccc(-c2ccc(C(F)(F)F)nn2)[nH]1)c1nc(CO)cs1`, the pIC50 in data set [1] was less than 4.92. Turning to `NC[C@@H](NC(=O)c1ccc(-c2ccc(C(F)(F)F)nn2)[nH]1)c1nc(CO)cs1`, in data set [1], the pIC50 was less than 4.92. The compound also yielded a half-maximal cytotoxic concentration (CC50) in data set [2] greater than 73 µM. The like results for `NC[C@@H](NC(=O)c1ccc(-c2ccc(C(F)(F)F)cn2)[nH]1)c1nc(CO)c(CO)s1` were, in that order, 5.74 and greater than 113 µM. The like results for `NC[C@H](NC(=O)c1ccc(-c2ccc(C(F)(F)F)nc2)[nH]1)c1nc(CO)cs1` were, in that order, 4.92 and greater than 122 µM.

In data set [1], `NC[C@@H](NC(=O)c1ccc(-c2ccc(C(F)(F)F)cn2)[nH]1)c1nccs1` showed a pIC50 of 5.70. Further, in data set [2], the CC50 was found to be 89.3 µM.

Compound `Cc1ccc(-c2ccc(C(=O)N[C@@H](CN)c3nc(CO)cs3)[nH]2)nc1` showed a pIC50 in data set [1] of less than 4.96. In addition, the CC50 in data set [2] is greater than 140 µM.

With `NC[C@@H](NC(=O)c1ccc(-c2ccc(Cl)nc2)[nH]1)c1nc(CO)cs1`, the pIC50 in data set [1] is less than 4.96.

The compound `CC(C)(N)[C@H](NC(=O)c1ccc(-c2ccc(C(F)(F)F)cn2)[nH]1)c1ncc(CO)s1` showed a pIC50 in data set [1] of 6.30. In data set [2], this compound registered a CC50 of 42.4 µM. In data set [1], `COc1cc(-c2ccc(C(=O)N[C@H](CN)c3nc(CO)cs3)[nH]2)ccn1` gave a pIC50 of less than 4.96.

Regarding `Cc1cc(-c2ccc(C(F)(F)F)cn2)[nH]c1C(=O)N[C@H](CN)c1ncc(CO)s1`, half-maximal cytotoxicity in data set [2] (CC50) was put at 92.8 µM. In data set [1], `NC[C@H](NC(=O)c1ccc(-c2ccc(C(F)(F)F)cn2)[nH]1)c1nc(CCCO)cs1` gave a pIC50 of 6.05. This compound came in with a CC50 in data set [2] of 81.2 µM. Consider `COc1cc(-c2ccc(C(=O)N[C@@H](CN)c3nc(CO)cs3)[nH]2)ccn1`, for which the pIC50 in data set [1] is less than 4.96. The CC50 in data set [2] is greater than 133 µM. The like results for `Cc1cc(-c2ccc(C(F)(F)F)cn2)[nH]c1C(=O)N[C@@H](c1ncc(CO)s1)C(C)(C)N` were, in that order, 6.22 and 35.3 µM. The like results for `NC[C@H](NC(=O)c1ccc(-c2ccc(C(F)(F)F)cn2)[nH]1)c1nc(CCO)cs1` were, in that order, 6.12 and 91 µM.

In data set [1], `Cc1cc(-c2ccc(Cl)cn2)[nH]c1C(=O)N[C@H](CN)c1ncc(CO)s1` gave a pIC50 of 5.92. In data set [2], half-maximal cytotoxicity (CC50) was put at 98.3 µM. For `CC(CN)(NC(=O)c1ccc(-c2ccc(C(F)(F)F)cn2)[nH]1)c1nc(CO)cs1` (racemic), in that order: 5.29 and greater than 70.5 µM.

The compound `CC(C)(N)[C@H](NC(=O)c1ccc(-c2ccc(C(F)(F)F)cn2)[nH]1)c1nc(CO)cs1` had a pIC50 in data set [1] of 6.24. The compound further showed a CC50 in data set [2] of 59 µM. In data set [1], `NC[C@@H](NC(=O)c1ccc(-c2ncc(Cl)cn2)[nH]1)c1nc(CO)cs1` had a pIC50 of less than 4.80. Still for that read-out and setting: the value for `NC[C@H](NC(=O)c1ccc(-c2ccc(Cl)cn2)[nH]1)c1nc(CO)cs1` was 5.77. Take `Cc1cc(-c2ccc(C(F)(F)F)cn2)[nH]c1C(=O)NC(C)(CN)c1nc(CO)cs1` (racemic): the pIC50 in data set [1] is 5.59. In addition, the CC50 in data set [2] was greater than 68.3 µM.

Turning to `CC(C)(N)[C@@H](NC(=O)c1ccc(-c2ccc(C(F)(F)F)cn2)[nH]1)c1nc(CO)cs1`, the pIC50 in data set [1] is 5.77. For the same compound, the CC50 in data set [2] worked out at 61 µM. The like results for `NC[C@H](NC(=O)c1ccc(-c2ccc(C(F)(F)F)cn2)[nH]1)c1nc(C(O)CO)cs1` (stereo partly specified) were, in that order, 5.42 and greater than 113 µM. For `NC[C@@H](NC(=O)c1ccc(-c2ccc(C(F)(F)F)cn2)[nH]1)c1nc(CCCO)cs1`, in that order: 5.64 and greater than 114 µM.

In data set [2], `Cc1cc(-c2ccc(C(F)(F)F)cn2)[nH]c1C(=O)N[C@@H](CN)c1nc(CO)cs1` had a CC50 of 85 µM. For `NC[C@H](NC(=O)c1ccc(-c2ncc(Cl)cn2)[nH]1)c1nc(CO)cs1`, in data set [1], the pIC50 is less than 4.80. The same compound had a CC50 in data set [2] greater than 66 µM. For `NC[C@H](NC(=O)c1ccc(-c2ccc(C(F)(F)F)cn2)[nH]1)c1nccs1`, in that order: 5.92 and 93.6 µM. Turning to `NC[C@@H](NC(=O)c1ccc(-c2ccc(C(F)(F)F)nc2)[nH]1)c1nc(CO)cs1`, in data set [1], the pIC50 was 4.90.

As for `CC(C)(N)[C@@H](NC(=O)c1ccc(-c2ccc(C(F)(F)F)cn2)[nH]1)c1ncc(CO)s1`, the pIC50 in data set [1] was 6.28. This compound yielded a CC50 in data set [2] of 74 µM. The like results for `NC[C@H](NC(=O)c1ccc(-c2ccc(F)cn2)[nH]1)c1nc(CO)cs1` were, in that order, less than 4.96 and greater than 138 µM.

On to `Cc1cc(-c2ccc(C(F)(F)F)cn2)[nH]c1C(=O)N[C@H](CN)c1nc(CO)cs1`, for which, in data set [7], the Activity result is on record as “Non-Toxic”. `NC[C@@H](NC(=O)c1ccc(-c2ccc(C(F)(F)F)cn2)[nH]1)c1ncc(CO)s1` had a pIC50 in data set [1] of 6.02. In data set [2], this compound gave a half-maximal cytotoxic concentration (CC50) greater than 122 µM. The like results for `NC[C@@H](NC(=O)c1ccc(-c2ccc(Cl)cn2)[nH]1)c1ncc(CO)s1` were, in that order, 6.07 and 144 µM.

As for `CC1(C)CC(NC(=O)C(=O)Nc2ccc(Cl)cc2)CC(C)(C)N1`, the Activity result in data set [7] was “Non-Toxic”. With `NC[C@@H](NC(=O)c1ccc(-c2ccc(C(F)(F)F)cn2)[nH]1)c1ncc(C(O)CO)s1` (stereo partly specified), the pIC50 in data set [1] was 5.68. `NC[C@H](NC(=O)c1ccc(-c2ccc(Cl)cn2)[nH]1)c1ncc(CO)s1` showed a pIC50 in data set [1] of 5.57. This compound registered a CC50 in data set [2] of 142 µM. In turn, `NC[C@@H](NC(=O)c1ccc(-c2ccc(C(F)(F)F)cn2)[nH]1)c1nc(C(O)CO)cs1` (stereo partly specified) had a pIC50 in data set [1] of 5.28. In data set [1], `NC[C@@H](NC(=O)c1ccc(-c2ccc(C(F)(F)F)cn2)[nH]1)c1nc(CO)cs1` had a pIC50 of 6.23. The compound also yielded a CC50 in data set [2] of 94.3 µM. For `NC[C@H](NC(=O)c1ccc(-c2ccc(Cl)nc2)[nH]1)c1nc(CO)cs1`, in that order: less than 4.96 and greater than 132 µM.
